pEC50, pIC50: −log10 of the molar value. Calls of active or inactive are those of the source. The rule behind the calls is not given here.
Assays:
[1] = Cell cycle arrest in human GISTT1 cells assessed as accumulation at G0/G1 phase at 1 uM after 24 hrs by propidium iodide/RNase staining based flow cytometry; assay type: functional
In short: (§1)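 Cells were exposed to serially diluted compound, then fixed in cold 70% ethanol overnight at -20 °C. They were stained with PI/RNase buffer for DNA-content cell-cycle analysis.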

[2] = biological target: T1, Mast/stem cell growth factor receptor Kit (Homo sapiens, UniProt P10721); conditions: 1 uM
T1 sequence (P10721 whole entry): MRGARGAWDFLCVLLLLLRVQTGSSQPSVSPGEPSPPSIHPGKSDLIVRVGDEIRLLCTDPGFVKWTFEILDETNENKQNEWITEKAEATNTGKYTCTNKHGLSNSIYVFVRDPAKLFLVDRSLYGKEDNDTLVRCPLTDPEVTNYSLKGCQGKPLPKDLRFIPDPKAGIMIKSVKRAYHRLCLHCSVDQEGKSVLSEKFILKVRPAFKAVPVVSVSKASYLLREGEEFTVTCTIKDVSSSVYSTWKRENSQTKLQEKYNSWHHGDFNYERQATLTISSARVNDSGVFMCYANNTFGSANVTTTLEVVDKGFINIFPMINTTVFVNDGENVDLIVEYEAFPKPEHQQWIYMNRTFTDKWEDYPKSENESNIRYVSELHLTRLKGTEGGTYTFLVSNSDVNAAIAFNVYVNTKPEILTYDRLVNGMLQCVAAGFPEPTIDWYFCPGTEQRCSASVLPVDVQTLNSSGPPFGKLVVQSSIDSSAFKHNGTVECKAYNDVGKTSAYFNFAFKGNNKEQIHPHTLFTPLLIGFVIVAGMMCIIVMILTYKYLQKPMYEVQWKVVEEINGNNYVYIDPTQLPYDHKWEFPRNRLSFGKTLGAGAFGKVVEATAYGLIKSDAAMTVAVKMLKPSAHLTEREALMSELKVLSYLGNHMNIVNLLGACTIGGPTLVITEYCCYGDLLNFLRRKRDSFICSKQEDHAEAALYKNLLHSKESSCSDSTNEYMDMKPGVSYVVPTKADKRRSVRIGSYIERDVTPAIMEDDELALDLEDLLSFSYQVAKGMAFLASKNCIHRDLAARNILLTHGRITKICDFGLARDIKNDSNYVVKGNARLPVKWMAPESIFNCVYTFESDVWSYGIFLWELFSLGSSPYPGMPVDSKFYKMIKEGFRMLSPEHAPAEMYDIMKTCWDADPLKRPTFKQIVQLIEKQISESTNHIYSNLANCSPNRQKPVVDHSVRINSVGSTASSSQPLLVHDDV

[3] = biological target: T1, Mast/stem cell growth factor receptor Kit; conditions: 1 uM; remark: listed apart in the source
[4] = biological target: T1, Mast/stem cell growth factor receptor Kit; conditions: 1 uM; remark: listed apart in the source
[5] = biological target: T1, Mast/stem cell growth factor receptor Kit; conditions: GISTT1, 1 uM
[6] = biological target: T1, Mast/stem cell growth factor receptor Kit; conditions: 1 uM; remark: listed apart in the source
[7] = Cell cycle arrest in human K562 cells assessed as accumulation at G0/G1 phase at 1 uM after 24 hrs by propidium iodide/RNase staining based flow cytometry; assay type: functional; in short: as §1
KU812 cell line [8] = assay: Induction of apoptosis in human KU812 cells assessed as cleavage of PARP at 0.1 to 3 uM by Western blot analysis; assay type: functional, cell-based
In short: (§2)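 Cells were treated with DMSO or serially diluted compound for the indicated periods. They were washed in ice-cold PBS and lysed in RIPA buffer with protease/phosphatase inhibitors, and protein was quantified by BCA. Lysates were resolved by SDS-PAGE, transferred to PVDF and blocked in 5% milk/TBST. Blots were probed for PARP and caspase-3, with β-actin as loading control, and detected by ECL.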

[9] = biological target: T2, BCR/ABL p210 fusion protein (Homo sapiens, UniProt A1Z199); assay: Inhibition of BCR/ABL p210 fusion protein mediated signaling pathways assessed as reduction in Stat5 phosphorylation at Y694 in human K562 cells at 0.01 to 3 uM measured after 2 hrs by immunoblotting; assay type: cell-based
In short: (§3)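 After an ice-cold PBS wash, cells were lysed in RIPA buffer (50 mM Tris pH 8.0) with protease and phosphatase inhibitors, and protein was quantified by BCA. Lysates were run on SDS-PAGE, transferred to PVDF and blocked in 5% milk/TBST. Phospho- and total proteins were probed by immunoblot with ECL detection; β-actin served as loading control.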
Target sequence in this assay (A1Z199 1-97): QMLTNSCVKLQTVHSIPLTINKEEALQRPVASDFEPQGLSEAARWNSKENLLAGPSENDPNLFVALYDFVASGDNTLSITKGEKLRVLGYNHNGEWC

[10] = biological target: T1, Mast/stem cell growth factor receptor Kit; assay: Inhibition of c-KIT autophosphorylation at Y703 in human GIST882 cells at 0.01 to 3 uM measured after 2 hrs by immunoblotting; assay type: cell-based; in short: as §3
[11] = biological target: T2, BCR/ABL p210 fusion protein; assay: Inhibition of BCR/ABL p210 fusion protein autophosphorylation at Y245 in human K562 cells measured after 2 hrs by immunoblotting; assay type: cell-based; in short: as §3
Target sequence in this assay (A1Z199 whole entry, the tested form may be a part): as the sequence (A1Z199 1-97) above

[12] = Half life in Sprague-Dawley rat at 1 mg/kg, iv; assay type: ADME, organism-based; conditions: in vivo
In short: (§4)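 Male Sprague-Dawley rats aged six to eight weeks were fasted overnight and then dosed iv or orally. Blood (~0.2 mL) was drawn from the jugular vein into heparin and kept on ice. Sampling was at 1 min to 8 h for iv and 5 min to 24 h for oral. Plasma was separated by centrifugation at 2-8 °C and stored at -80 °C until analysis.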

[13] = biological target: T2, BCR/ABL p210 fusion protein; assay: Inhibition of BCR/ABL p210 fusion protein autophosphorylation at Y245 in human […] cells at 0.01 to 3 uM measured after 2 hrs by immunoblotting; assay type: cell-based; in short: as §3
Target sequence in this assay (A1Z199 1-97): as above

Mus musculus = assay: Toxicity in nu/nu mouse xenografted with human K562 cells assessed as change in body weight at 25 to 100 mg/kg/day administered via oral gavage measured after 28 days; assay type: organism-based; conditions: in vivo, 672 h
In short: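 Female nu/nu mice given 10 million K562 cells in PBS/Matrigel (1:1) subcutaneously into the right flank. Once tumors reached 200 to 400 mm³, mice were randomized into groups of 4 or 5 and dosed daily by oral gavage in 0.5% methylcellulose/0.4% Tween80 in water, or vehicle, for 28 days. Body weight measured and expressed relative to initial; mean ± SEM.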

MEG-01 = assay: Induction of apoptosis in human MEG01 cells assessed as increase in cleaved caspase-3 level at 0.1 to 3 uM by Western blot analysis; assay type: functional, cell-based
[14] = biological target: Tyrosine-protein kinase Blk (Homo sapiens, UniProt P51451); assay: Inhibition of full length recombinant His-tagged human BLK cytoplasmic domain expressed in baculovirus expression system assessed as residual activity at 1 uM measured after 1 hr by FRET based Z'Lyte assay relative to control
Chain of Tyrosine-protein kinase Blk (P51451 2-505 limits assumed): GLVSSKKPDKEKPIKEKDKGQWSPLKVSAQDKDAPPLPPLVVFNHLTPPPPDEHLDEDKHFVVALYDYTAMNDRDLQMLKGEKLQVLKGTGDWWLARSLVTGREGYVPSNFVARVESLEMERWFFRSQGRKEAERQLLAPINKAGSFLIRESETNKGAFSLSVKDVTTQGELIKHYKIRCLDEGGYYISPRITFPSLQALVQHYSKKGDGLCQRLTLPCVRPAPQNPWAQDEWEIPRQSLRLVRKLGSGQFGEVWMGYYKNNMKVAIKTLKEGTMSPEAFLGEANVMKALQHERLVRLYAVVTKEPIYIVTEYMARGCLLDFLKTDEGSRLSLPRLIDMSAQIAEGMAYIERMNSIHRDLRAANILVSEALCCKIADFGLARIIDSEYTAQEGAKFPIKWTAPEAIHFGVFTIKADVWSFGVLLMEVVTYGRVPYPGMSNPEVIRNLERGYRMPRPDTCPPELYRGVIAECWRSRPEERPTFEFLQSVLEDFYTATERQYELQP

[15] = AUC (0 to infinity) in Sprague-Dawley rat at 10 mg/kg, po; assay type: ADME, organism-based; parameters: dose 10 mg/kg, time infinity, route oral; conditions: in vivo; in short: as §4
[16] = Cmax in Sprague-Dawley rat at 1 mg/kg, iv; assay type: ADME, organism-based; parameters: dose 1 mg/kg, route intravenous; conditions: in vivo; in short: as §4
[17] = biological target: T2, BCR/ABL p210 fusion protein; assay: Inhibition of BCR/ABL p210 fusion protein mediated signaling pathways assessed as reduction in CrkL phosphorylation at Y207 in human KU812 cells at 0.01 to 3 uM measured after 2 hrs by immunoblotting; assay type: cell-based; in short: as §3
Target sequence in this assay (A1Z199 1-97): as the sequence (A1Z199 1-97) above

[18] = biological target: Tyrosine-protein kinase ABL1 (Homo sapiens, UniProt P00519); assay: Inhibition of C-terminal His-tagged human ABL1 expressed in baculovirus infected SF9 cells using Tyr 02 peptide as substrate measured after 1 hr by FRET based Z'Lyte assay
Chain of Tyrosine-protein kinase ABL1 (P00519 whole entry): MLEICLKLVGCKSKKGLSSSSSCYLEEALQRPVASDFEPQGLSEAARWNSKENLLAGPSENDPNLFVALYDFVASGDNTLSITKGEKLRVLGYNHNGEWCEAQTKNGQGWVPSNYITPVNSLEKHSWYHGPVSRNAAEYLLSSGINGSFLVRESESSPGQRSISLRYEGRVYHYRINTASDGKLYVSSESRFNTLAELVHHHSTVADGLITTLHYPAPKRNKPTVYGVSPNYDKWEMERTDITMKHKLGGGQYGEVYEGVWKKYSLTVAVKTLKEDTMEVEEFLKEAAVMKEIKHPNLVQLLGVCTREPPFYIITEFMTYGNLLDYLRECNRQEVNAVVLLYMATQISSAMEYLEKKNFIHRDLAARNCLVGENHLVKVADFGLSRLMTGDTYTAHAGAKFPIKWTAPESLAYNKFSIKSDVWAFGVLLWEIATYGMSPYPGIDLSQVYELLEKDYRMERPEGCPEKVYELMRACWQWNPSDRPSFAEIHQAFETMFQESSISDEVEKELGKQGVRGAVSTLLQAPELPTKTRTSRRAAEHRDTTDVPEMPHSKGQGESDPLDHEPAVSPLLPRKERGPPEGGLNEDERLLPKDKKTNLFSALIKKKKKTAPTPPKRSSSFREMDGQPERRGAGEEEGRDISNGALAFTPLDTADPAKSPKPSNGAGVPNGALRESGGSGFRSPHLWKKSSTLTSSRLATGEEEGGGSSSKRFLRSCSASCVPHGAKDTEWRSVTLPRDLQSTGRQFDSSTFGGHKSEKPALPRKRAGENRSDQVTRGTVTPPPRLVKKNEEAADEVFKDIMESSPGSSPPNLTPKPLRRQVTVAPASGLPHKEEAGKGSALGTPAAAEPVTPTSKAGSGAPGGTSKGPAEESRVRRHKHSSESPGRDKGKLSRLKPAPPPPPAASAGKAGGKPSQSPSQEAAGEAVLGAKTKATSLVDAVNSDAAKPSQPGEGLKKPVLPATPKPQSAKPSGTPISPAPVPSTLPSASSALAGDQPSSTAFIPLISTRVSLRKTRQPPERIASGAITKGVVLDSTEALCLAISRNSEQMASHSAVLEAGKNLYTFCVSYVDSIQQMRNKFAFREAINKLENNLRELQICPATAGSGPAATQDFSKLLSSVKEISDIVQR

K562 = assay: Induction of apoptosis in human K562 cells assessed as increase in cleaved caspase-3 level at 0.1 to 3 uM by Western blot analysis; assay type: functional, cell-based; in short: as §2
[19] = system: Mast/stem cell growth factor receptor Kit (Homo sapiens), P10721 [V559D,V654A]; assay: Inhibition of Tel-fused c-KIT V559D/V654A double mutant (unknown origin) expressed in BAF3 cells assessed as growth inhibition measured after 72 hrs by CellTiter-Glo or CCK8 assay; assay type: cell-based
Chain of Mast/stem cell growth factor receptor Kit (Homo sapiens), P10721 [V559D,V654A] (P10721 whole entry V559D/V654A, the tested form may be a part): as the sequence (P10721 whole entry) above, with V559D, V654A counted along it
In short: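 BaF3 lines were made by retroviral transduction with kinase-fusion MSCV vectors packaged in HEK293T cells. Cells were selected with puromycin for 48 h, then selected again without IL-3 so growth depends on the introduced kinase. […] They were seeded at 1 to 2.5×10^4 cells/mL with compound dilutions and incubated 72 h. Viability was read by CellTiter-Glo luminescence or CCK-8 absorbance (450/655 nm), normalized to DMSO control; GI50 was curve-fitted from triplicate tests.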

[20] = biological target: T1, Mast/stem cell growth factor receptor Kit; assay: Inhibition of c-KIT mediated signaling pathways assessed as reduction in S6 phosphorylation at S235/236 in human GIST882 cells at 0.03 to 10 uM measured after 2 hrs by immunoblotting; assay type: cell-based; in short: as §3
GISTT1 = assay: Induction of apoptosis in human GISTT1 cells assessed as increase in cleaved caspase-3 level at 0.1 to 3 uM by Western blot analysis; assay type: functional, cell-based; in short: as §2
KU812 cell line [21] = assay: Induction of apoptosis in human KU812 cells assessed as increase in cleaved caspase-3 level at 0.1 to 3 uM by Western blot analysis; assay type: functional, cell-based; in short: as §2
[22] = Cell cycle arrest in human K562 cells assessed as accumulation at G0/G1 phase at 0.3 uM after 24 hrs by propidium iodide/RNase staining based flow cytometry; assay type: functional; in short: as §1

With Cc1ccc(NC(=O)c2ccc(CN3CCN(C)CC3)cc2)cc1Nc1nccc(-c2cccnc2)n1 [IMATINIB] the Activity [1] was “Active”, the inhibition [2] was “Active” and the inhibition [3] was “Active”. For the same compound, the inhibition [4] was “Active”, the inhibition [5] was “Active” and the inhibition [6] was “Active”. The Activity [7] was “Active”.

In the case of Cc1ccc(C(=O)N2CCC(Oc3cc(NC(=O)c4ccc(CN5CCN(C)CC5)c(C(F)(F)F)c4)ccc3C)CC2)cn1, the Activity (KU812 cell line [8]) was “Active”, the inhibition [9] was “Active” and the inhibition [10] was “Active”. The pEC50 [11] was over 7.00, the half-life [12] was 2.47 h and the inhibition [13] was “Active”. The Activity (Mus musculus) was “Non-Toxic”, the Activity (MEG-01) was “Active” and the Activity [14] was 0.45%. For the same compound, the AUC(0-inf) [15] was 2430 ng·h/mL, the Cmax [16] was 825 ng/mL and the inhibition [17] was “Active”. For the same compound, the pIC50 [18] was 7.34, the Activity (K562) was “Active” and the GI50 [19] was 2870 nM. For the same compound, the inhibition [20] was “Active”, the Activity (GISTT1) was “Active” and the Activity (KU812 cell line [21]) was “Active”. For the same compound, the Activity [22] was “Active”.

Reference: ChEMBL document CHEMBL3877303 (J Med Chem, 2017)
